Measurements from ChEMBL document CHEMBL1157900, “Bivalent 5,8,9,13b-tetrahydro-6H-isoquino[1,2-a]isoquinolines and -isoquinolinium salts: novel heterocyclic templates for butyrylcholinesterase inhibitors” (Bioorg Med Chem Lett, 2010).
The source made the active and inactive calls. No cut-off for these calls is given here.

Assays:
[1] = Selectivity ratio of IC50 for Electric eel AChE to IC50 for equine serum BChE
Cholinesterase = Cholinesterase (Equus caballus, UniProt P81908); test: Inhibition of Equine serum BChE after 2 mins by colorimetric Ellman assay
Acetylcholinesterase = Acetylcholinesterase (Electrophorus electricus, UniProt O42275); test: Inhibition of Electric eel AChE after 2 mins by colorimetric Ellman assay
[2] = Cytotoxicity against human U87MG cells assessed as cell viability after 24 hrs by MTT assay; type: cell-based, U-87MG ATCC
Method in brief: (§1)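 Photometric MTT cell-viability readout after compound exposure of human neuronal (SH-SY5Y) or glial (MG-U87) cells. CC50 reported as mean ± SD of at least three experiments, each run in triplicate.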

[3] = Cytotoxicity against human SH-SY5Y cells assessed as cell viability after 24 hrs by MTT assay; type: cell-based; method in brief: as §1
[4] = target: Cholinesterase (Equus caballus) (UniProt P81908); test: Competitive inhibition of Equine serum BChE by Lineweaver-Burke plot
Method in brief: (§2)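 Equine serum BChE. Substrate-velocity curves were recorded at various substrate concentrations, each at several fixed inhibitor concentrations. Data were plotted as reciprocal velocity against reciprocal substrate concentration (Lineweaver-Burk). Km was taken as the negative reciprocal of the x-intercept and Vmax as the reciprocal of the y-intercept, then compared across inhibitor concentrations.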

[5] = target: Cholinesterase (Equus caballus) (UniProt P81908); test: Reversible inhibition of Equine serum BChE by Lineweaver-Burke plot; method in brief: as §2

Sequence of Cholinesterase (P81908 whole entry): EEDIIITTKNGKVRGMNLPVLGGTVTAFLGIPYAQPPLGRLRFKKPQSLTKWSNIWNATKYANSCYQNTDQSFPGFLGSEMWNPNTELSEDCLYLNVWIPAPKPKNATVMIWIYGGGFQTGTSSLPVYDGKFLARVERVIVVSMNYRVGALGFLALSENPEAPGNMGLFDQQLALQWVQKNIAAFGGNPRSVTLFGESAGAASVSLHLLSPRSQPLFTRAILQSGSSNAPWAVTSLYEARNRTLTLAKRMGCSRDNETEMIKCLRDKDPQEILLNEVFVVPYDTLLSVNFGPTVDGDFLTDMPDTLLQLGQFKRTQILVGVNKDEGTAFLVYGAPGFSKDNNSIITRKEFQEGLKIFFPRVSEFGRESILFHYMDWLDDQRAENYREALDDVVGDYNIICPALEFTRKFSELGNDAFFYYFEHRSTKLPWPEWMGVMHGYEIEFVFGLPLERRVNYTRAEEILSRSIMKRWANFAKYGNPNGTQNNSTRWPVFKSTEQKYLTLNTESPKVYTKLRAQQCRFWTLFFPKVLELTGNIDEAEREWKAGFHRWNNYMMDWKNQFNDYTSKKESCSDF
Sequence of Acetylcholinesterase (O42275 whole entry): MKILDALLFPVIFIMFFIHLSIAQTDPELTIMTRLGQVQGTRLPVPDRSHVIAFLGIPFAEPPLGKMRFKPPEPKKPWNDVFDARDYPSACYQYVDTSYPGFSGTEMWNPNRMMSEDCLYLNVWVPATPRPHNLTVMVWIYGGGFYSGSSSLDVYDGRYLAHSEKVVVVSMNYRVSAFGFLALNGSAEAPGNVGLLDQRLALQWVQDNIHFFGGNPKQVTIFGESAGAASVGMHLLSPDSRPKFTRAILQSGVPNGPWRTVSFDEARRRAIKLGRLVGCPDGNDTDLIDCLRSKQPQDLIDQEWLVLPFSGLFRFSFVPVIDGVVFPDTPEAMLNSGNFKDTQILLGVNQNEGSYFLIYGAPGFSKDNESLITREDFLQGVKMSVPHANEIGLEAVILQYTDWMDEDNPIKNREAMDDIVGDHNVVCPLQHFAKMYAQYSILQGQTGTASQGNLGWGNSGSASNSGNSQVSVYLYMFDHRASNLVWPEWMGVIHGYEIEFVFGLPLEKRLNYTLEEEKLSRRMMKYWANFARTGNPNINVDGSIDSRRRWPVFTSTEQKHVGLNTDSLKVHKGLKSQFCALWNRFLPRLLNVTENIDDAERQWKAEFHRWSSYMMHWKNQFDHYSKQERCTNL
Sequence of Cholinesterase (Equus caballus) (P81908 whole entry): as the sequence (P81908 whole entry) above

Structure (SMILES) | Ratio IC50 [1] | IC50 (Cholinesterase; read-out: IC50) | IC50 (Acetylcholinesterase; read-out: IC50) | CC50 at 24 h [2] | CC50 at 24 h [3] | IC50 (Acetylcholinesterase; read-out: pIC50 (converted)) | inhibition [4] | inhibition [5] | IC50 (Cholinesterase; read-out: pIC50 (converted))
C[N+]12CCc3ccccc3C1c1ccc(OCCCCCCCCOc3ccc4c(c3)CC[N+]3(C)CCc5ccccc5C43)cc1CC2 (centres undefined) | 2.5 | 0.11 µM | 0.28 µM |  |  |  |  |  | 
c1ccc2c(c1)CCN1CCc3cc(OCCCCOc4ccc5c(c4)CCN4CCc6ccccc6C54)ccc3C21 (centres undefined) | 76.2 | 0.017 µM | 1.1 µM | 19.5 µM | 6.35 µM |  |  |  | 
c1ccc2c(c1)CCN1CCc3cc(OCCCCCCCCCCCCOc4ccc5c(c4)CCN4CCc6ccccc6C54)ccc3C21 (centres undefined) | 4.2 | 0.92 µM | 4.1 µM | 46.6 µM |  |  |  |  | 
C[N+]12CCc3ccccc3C1c1ccc(OCCCOc3ccc4c(c3)CC[N+]3(C)CCc5ccccc5C43)cc1CC2 (centres undefined) |  | 0.16 µM | 0.45 µM |  |  |  |  |  | 
C[N+]12CCc3ccccc3C1c1ccc(OCCCCOc3ccc4c(c3)CC[N+]3(C)CCc5ccccc5C43)cc1CC2 (centres undefined) | 8.8 | 0.051 µM | 0.39 µM |  |  |  |  |  | 
c1ccc2c(c1)CCN1CCc3cc(OCCCCCOc4ccc5c(c4)CCN4CCc6ccccc6C54)ccc3C21 (centres undefined) | 38.3 | 0.017 µM | 0.65 µM | 8.7 µM |  | 0.308 µM |  |  | 
C[N+]12CCc3ccccc3C1c1ccc(OCCCCCOc3ccc4c(c3)CC[N+]3(C)CCc5ccccc5C43)cc1CC2 (centres undefined) | 5.9 | 0.047 µM | 0.28 µM |  |  |  |  |  | 
c1ccc2c(c1)CCN1CCc3cc(OCCCCCCOc4ccc5c(c4)CCN4CCc6ccccc6C54)ccc3C21 (centres undefined) | 48.9 | 0.014 µM | 0.69 µM | 20.7 µM | 7.4 µM |  | Active | Active | 
CN1CCc2ccccc2Cc2ccc(OCCCOc3ccc4c(c3)CCN(C)CCc3ccccc3C4)cc2CC1 | 34 | 0.14 µM | 4.8 µM |  |  |  |  |  | 
c1ccc2c(c1)CCN1CCc3cc(OCCCCCCCCOc4ccc5c(c4)CCN4CCc6ccccc6C54)ccc3C21 (centres undefined) | 3 | 0.68 µM | 1.2 µM | 42 µM | 19.2 µM |  |  |  | 
c1ccc2c(c1)CCN1CCc3cc(OCCCOc4ccc5c(c4)CCN4CCc6ccccc6C54)ccc3C21 (centres undefined) | 30.8 | 0.15 µM | 4.5 µM | 26.9 µM | 8.94 µM |  |  |  | 
CN1CCc2ccccc2Cc2ccc(OCCCCCCCCOc3ccc4c(c3)CCN(C)CCc3ccccc3C4)cc2CC1 | 9.9 | 0.21 µM | 2 µM |  |  |  |  |  | 
COc1ccc2c(c1)CCN(C)CCc1ccccc1C2 |  | > 10000 µM | > 10000 µM |  |  |  |  |  | 
C[N+]12CCc3ccccc3C1c1ccc(OCCCCCCCCCCCCOc3ccc4c(c3)CC[N+]3(C)CCc5ccccc5C43)cc1CC2 (centres undefined) | 3.4 | 0.036 µM | 0.12 µM |  |  |  |  |  | 0.0353 µM
C[N+]12CCc3ccccc3C1c1ccc(OCCCCCCOc3ccc4c(c3)CC[N+]3(C)CCc5ccccc5C43)cc1CC2 (centres undefined) | 5.6 | 0.027 µM | 0.15 µM |  |  |  |  |  | 
COc1ccc2c(c1)CC[N+]1(C)CCc3ccccc3C21 (centres undefined) | 1.4 | 6.4 µM | 8.8 µM |  |  |  |  |  | 
COc1ccc2c(c1)CCN1CCc3ccccc3C21 (centres undefined) |  | > 10000 µM | > 10000 µM | 775 µM | 171 µM |  |  |  | 
